ChEMBL document CHEMBL3414491, “Synthesis and antitumor activities evaluation of m-(4-morpholinoquinazolin-2-yl)benzamides in vitro and in vivo” (Eur J Med Chem, 2015)
The source made the active and inactive calls. No cut-off for these calls is given here.

Key:
HCT-116 [1] = assay: Induction of apoptosis in human HCT116 cells assessed as early apoptotic cells level at 3 uM after 24 hrs by annexin V-FITC/propidium iodide staining based flow cytometry (reference value: 4.36%); format: functional
How it was run: (§1)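 HCT-116 cells were seeded at 1.5 × 10⁵ per well, grown 24 h, then treated 24 h; vehicle control was 0.5% DMSO. Cells were stained with an Annexin V-FITC/PI kit and analysed by flow cytometry. Q4 = early apoptotic, Q2 = late apoptotic; apoptosis rate = Q2 + Q4. Means of three independent experiments.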

[2] = Inhibition of PI3K-mediated PI3K/Akt/mTOR pathway in human HCT116 cells assessed as reduction in Akt Ser473 phosphorylation at 10 uM incubated for 1 hr by Western blot method; format: cell-based; settings: HCT-116
How it was run: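 HCT-116 cells were seeded at 5 × 10⁵ per well and grown 16 h at 37 °C, then exposed to 10 µM for 1 h; vehicle control was 0.5% DMSO. Lysates were normalised by BCA, run on 10% SDS-PAGE, transferred to nitrocellulose and probed for AKT and p-Ser473 AKT, with β-actin as loading control. Detection was by chemiluminescence; bands were quantified densitometrically.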

HCT-116 [3] = assay: Induction of apoptosis in human HCT116 cells at 3 uM after 24 hrs by annexin V-FITC/propidium iodide staining based flow cytometry; format: functional; how it was run: as §1
HCT-116 [4] = assay: Induction of cellular morphological changes in human HCT116 cells assessed as induction of cell shrinking at 1 and 10 uM after 24 hrs by Hoechst staining based phase contrast microscopy; format: functional
How it was run: (§2)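 HCT-116 cells (15,000 per well) were grown 24 h, then exposed to 0.1, 1 or 10 µM for 24 h; vehicle control was 0.5% DMSO. Cells were photographed under phase-contrast microscopy, then stained with Hoechst 33258 for 0.5 h at 37 °C, washed with PBS and viewed by fluorescence microscopy.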

HCT-116 [5] = assay: Induction of apoptosis in human HCT116 cells assessed as late apoptotic cells level at 3 uM after 24 hrs by annexin V-FITC/propidium iodide staining based flow cytometry (reference value: 3.08%); format: functional; how it was run: as §1
CCRF S-180 [6] = assay: Antitumor activity against mouse S180 cells homografted in mouse assessed as reduction tumor weight at 30 mg/kg, po once daily for 8 days; format: functional; settings: CCRF S-180, 192 h
How it was run: (§3)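 Mice (19.6 g average) had 3 × 10⁶ S180 cells injected subcutaneously into the flank and were randomized into three groups of 8. From the next day they received compound in NMP/PEG400/H2O (1:8:1) orally once daily for 8 days, or solvent alone. Body weights were recorded daily. On Day 9 tumors and bodies were weighed and tumor-weight inhibitory ratios calculated.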

HCT-116 [7] = assay: Induction of nuclear fragmentation in human HCT116 cells at 0. 1 to 10 uM after 24 hrs by Hoechst staining based fluorescent microscopy; format: functional, cell-based; how it was run: as §2
MCF7 = assay: Antiproliferative activity against human MCF7 cells after 72 hrs by MTT assay; format: functional, cell-based; settings: MCF7, 72 h
How it was run: (§4)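 MTT: cells seeded at 1500–4000 per well, grown 24 h, then given serial dilutions (1% DMSO final) for 72 h at 37 °C. MTT was added for 4 h, formazan dissolved in DMSO and absorbance read at 490 nm. Three separate experiments in triplicate; IC50 is the concentration giving 50% cell death versus control.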

[8] = Antiproliferative activity against human HCT116 cells after 72 hrs by MTT assay; format: functional, cell-based; settings: HCT-116, 72 h; how it was run: as §4
[9] = target: PI3-kinase p110-delta/p85-alpha (Homo sapiens, UniProt O00329); assay: Inhibition of p110delta/p85alpha (unknown origin) using L-alpha-phosphatidylinositol incubated for 40 mins by ADP depletion detection based luciferase assay; format: protein-complex assay
Mus musculus [10] = assay: Toxicity in mouse homografted with mouse S180 cells assessed as effect on body weight at 15 mg/kg, po once daily for 8 days; format: organism-based, CCRF S-180; parameters: dose 15 mg/kg, route oral; settings: in vivo, 192 h; how it was run: as §3
[11] = target: PI3-kinase p110-alpha/p85-alpha (Homo sapiens, UniProt P42336); assay: Inhibition of p110alpha/p85alpha (unknown origin) using L-alpha-phosphatidylinositol incubated for 40 mins by ADP depletion detection based luciferase assay; format: protein-complex assay
Mus musculus [12] = assay: Toxicity in mouse homografted with mouse S180 cells assessed as effect on body weight at 30 mg/kg, po once daily for 8 days; format: organism-based, CCRF S-180; parameters: dose 30 mg/kg, route oral; settings: in vivo, 192 h; how it was run: as §3
PI3K p110 beta/p85 alpha = PI3K p110 beta/p85 alpha (Homo sapiens, UniProt P42338); assay: Inhibition of p110beta/p85alpha (unknown origin) using L-alpha-phosphatidylinositol incubated for 40 mins by ADP depletion detection based luciferase assay; format: protein-complex assay
A549 = assay: Antiproliferative activity against human A549 cells after 72 hrs by MTT assay; format: functional, cell-based; settings: A549, 72 h; how it was run: as §4
HCT-116 [13] = assay: Induction of cell cycle arrest in human HCT116 cells assessed as accumulation at G2/M phase at 3 uM after 24 hrs by propidium iodide staining based flow cytometry (reference value: 12.98%); format: functional
HCT-116 [14] = assay: Induction of chromatin condensation in human HCT116 cells at 0. 1 to 10 uM after 24 hrs by Hoechst staining based fluorescent microscopy; format: functional, cell-based; how it was run: as §2
HCT-116 [15] = assay: Induction of apoptosis in human HCT116 cells assessed as late apoptotic cells level at 1 uM after 24 hrs by annexin V-FITC/propidium iodide staining based flow cytometry (reference value: 3.08%); format: functional; how it was run: as §1
HCT-116 [16] = assay: Induction of cell cycle arrest in human HCT116 cells assessed as accumulation at S phase at 3 uM after 24 hrs by propidium iodide staining based flow cytometry (reference value: 38.71%); format: functional
[17] = target: PI3-kinase subunit gamma/Phosphoinositide 3-kinase regulatory subunit 5 (Homo sapiens, UniProt P48736); assay: Inhibition of p110gamma/PIK3R5 (unknown origin) using L-alpha-phosphatidylinositol incubated for 40 mins by ADP depletion detection based luciferase assay; format: protein-complex assay
HCT-116 [18] = assay: Induction of apoptosis in human HCT116 cells at 1 uM after 24 hrs by annexin V-FITC/propidium iodide staining based flow cytometry; format: functional; how it was run: as §1
HCT-116 [19] = assay: Induction of cellular morphological changes in human HCT116 cells assessed as induction of fragmentation at 1 and 10 uM after 24 hrs by Hoechst staining based phase contrast microscopy; format: functional, cell-based; how it was run: as §2
HCT-116 [20] = assay: Induction of apoptosis in human HCT116 cells assessed as early apoptotic cells level at 1 uM after 24 hrs by annexin V-FITC/propidium iodide staining based flow cytometry (reference value: 4.36%); format: functional; how it was run: as §1
CCRF S-180 [21] = assay: Antitumor activity against mouse S180 cells homografted in mouse assessed as reduction tumor weight at 15 mg/kg, po once daily for 8 days; format: functional; settings: CCRF S-180, 192 h; how it was run: as §3
HCT-116 [22] = assay: Induction of cell cycle arrest in human HCT116 cells assessed as accumulation at G0/G1 phase at 3 uM after 24 hrs by propidium iodide staining based flow cytometry (reference value: 48.31%); format: functional
HCT-116 [23] = assay: Induction of cellular morphological changes in human HCT116 cells assessed as induction of vacuolization at 1 and 10 uM after 24 hrs by Hoechst staining based phase contrast microscopy; format: functional, cell-based; how it was run: as §2
[24] = Antiproliferative activity against human U87MG cells after 72 hrs by MTT assay; format: functional, cell-based, U-87MG ATCC; settings: U-87 MG; how it was run: as §4

PI3-kinase p110-delta/p85-alpha, sequence (P27986 whole entry): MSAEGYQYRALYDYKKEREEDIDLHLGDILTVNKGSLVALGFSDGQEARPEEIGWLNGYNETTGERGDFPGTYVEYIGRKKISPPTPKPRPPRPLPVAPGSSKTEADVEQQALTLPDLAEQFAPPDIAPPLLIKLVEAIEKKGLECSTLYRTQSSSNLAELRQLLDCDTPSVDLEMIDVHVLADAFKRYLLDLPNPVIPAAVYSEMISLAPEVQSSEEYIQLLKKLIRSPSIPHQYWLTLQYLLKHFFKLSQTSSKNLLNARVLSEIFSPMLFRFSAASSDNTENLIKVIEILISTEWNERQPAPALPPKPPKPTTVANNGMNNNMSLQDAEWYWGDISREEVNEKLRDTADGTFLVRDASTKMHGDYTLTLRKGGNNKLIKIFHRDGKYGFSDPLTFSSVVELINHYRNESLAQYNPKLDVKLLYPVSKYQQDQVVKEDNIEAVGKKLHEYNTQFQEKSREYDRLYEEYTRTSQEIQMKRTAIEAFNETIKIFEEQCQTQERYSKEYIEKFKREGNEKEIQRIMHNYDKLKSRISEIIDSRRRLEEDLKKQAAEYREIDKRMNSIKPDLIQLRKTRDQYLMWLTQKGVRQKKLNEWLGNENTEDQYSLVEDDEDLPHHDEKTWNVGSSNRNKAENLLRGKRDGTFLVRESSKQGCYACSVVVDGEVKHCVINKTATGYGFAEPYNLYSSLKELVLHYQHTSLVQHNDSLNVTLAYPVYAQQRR
PI3-kinase p110-delta/p85-alpha, sequence (O00329 whole entry): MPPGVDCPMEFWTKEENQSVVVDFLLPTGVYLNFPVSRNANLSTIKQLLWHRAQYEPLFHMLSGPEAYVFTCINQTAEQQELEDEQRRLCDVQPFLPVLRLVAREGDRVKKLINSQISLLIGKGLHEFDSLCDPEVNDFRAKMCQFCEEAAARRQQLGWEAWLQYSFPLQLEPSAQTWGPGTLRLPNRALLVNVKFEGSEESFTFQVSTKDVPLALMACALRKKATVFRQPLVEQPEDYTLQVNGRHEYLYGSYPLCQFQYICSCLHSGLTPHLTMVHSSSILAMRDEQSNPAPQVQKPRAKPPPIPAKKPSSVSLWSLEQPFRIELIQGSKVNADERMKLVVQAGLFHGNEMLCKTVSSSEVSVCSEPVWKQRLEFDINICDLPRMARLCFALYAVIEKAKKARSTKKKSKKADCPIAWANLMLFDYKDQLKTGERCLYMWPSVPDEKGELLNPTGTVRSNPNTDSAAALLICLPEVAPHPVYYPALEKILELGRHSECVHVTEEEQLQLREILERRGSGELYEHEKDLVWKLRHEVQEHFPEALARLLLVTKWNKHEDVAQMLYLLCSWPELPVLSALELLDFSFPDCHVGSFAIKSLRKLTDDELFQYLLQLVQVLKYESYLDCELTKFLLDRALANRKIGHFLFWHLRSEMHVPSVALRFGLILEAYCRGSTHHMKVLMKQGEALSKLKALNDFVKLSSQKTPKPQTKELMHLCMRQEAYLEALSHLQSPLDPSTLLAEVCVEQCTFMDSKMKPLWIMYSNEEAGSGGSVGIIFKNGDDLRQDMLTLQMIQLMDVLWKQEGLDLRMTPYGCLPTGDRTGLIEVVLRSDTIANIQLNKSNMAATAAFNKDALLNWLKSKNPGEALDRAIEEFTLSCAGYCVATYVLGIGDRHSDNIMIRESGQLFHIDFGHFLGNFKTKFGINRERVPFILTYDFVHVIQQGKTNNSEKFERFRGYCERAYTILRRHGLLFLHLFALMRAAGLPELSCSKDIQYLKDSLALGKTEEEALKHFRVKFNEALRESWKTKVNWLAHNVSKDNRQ
PI3K p110 beta/p85 alpha, sequence (P27986 whole entry): as the sequence (P27986 whole entry) above
PI3K p110 beta/p85 alpha, sequence (P42338 whole entry): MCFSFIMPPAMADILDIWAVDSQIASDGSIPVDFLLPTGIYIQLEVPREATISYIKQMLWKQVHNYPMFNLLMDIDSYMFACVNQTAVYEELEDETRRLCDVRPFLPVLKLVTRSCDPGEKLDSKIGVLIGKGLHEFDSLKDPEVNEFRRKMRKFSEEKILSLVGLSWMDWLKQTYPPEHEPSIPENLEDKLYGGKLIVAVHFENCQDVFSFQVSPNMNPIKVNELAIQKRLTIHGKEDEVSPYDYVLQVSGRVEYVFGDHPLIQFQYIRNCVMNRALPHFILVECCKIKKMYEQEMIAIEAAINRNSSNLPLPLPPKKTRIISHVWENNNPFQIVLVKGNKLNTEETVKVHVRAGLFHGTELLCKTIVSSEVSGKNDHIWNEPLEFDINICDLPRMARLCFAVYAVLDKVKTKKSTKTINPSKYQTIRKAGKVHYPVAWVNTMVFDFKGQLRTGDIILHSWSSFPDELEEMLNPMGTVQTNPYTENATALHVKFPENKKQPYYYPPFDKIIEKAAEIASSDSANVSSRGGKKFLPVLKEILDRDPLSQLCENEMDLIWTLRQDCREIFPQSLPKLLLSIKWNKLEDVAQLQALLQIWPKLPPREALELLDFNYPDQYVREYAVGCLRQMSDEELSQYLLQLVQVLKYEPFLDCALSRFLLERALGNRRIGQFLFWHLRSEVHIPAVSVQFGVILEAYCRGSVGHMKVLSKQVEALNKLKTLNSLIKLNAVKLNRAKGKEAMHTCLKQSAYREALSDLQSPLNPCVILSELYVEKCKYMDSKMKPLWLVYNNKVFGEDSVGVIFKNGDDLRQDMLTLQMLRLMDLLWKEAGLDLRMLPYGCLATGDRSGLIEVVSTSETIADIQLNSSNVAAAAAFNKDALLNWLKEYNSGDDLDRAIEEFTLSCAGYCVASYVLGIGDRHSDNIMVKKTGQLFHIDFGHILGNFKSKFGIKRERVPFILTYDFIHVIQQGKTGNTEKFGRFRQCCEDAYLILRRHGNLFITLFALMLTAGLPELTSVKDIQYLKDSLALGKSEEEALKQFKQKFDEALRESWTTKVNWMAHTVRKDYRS
PI3-kinase p110-alpha/p85-alpha, sequence (P27986 whole entry): as the sequence (P27986 whole entry) above
PI3-kinase p110-alpha/p85-alpha, sequence (P42336 whole entry): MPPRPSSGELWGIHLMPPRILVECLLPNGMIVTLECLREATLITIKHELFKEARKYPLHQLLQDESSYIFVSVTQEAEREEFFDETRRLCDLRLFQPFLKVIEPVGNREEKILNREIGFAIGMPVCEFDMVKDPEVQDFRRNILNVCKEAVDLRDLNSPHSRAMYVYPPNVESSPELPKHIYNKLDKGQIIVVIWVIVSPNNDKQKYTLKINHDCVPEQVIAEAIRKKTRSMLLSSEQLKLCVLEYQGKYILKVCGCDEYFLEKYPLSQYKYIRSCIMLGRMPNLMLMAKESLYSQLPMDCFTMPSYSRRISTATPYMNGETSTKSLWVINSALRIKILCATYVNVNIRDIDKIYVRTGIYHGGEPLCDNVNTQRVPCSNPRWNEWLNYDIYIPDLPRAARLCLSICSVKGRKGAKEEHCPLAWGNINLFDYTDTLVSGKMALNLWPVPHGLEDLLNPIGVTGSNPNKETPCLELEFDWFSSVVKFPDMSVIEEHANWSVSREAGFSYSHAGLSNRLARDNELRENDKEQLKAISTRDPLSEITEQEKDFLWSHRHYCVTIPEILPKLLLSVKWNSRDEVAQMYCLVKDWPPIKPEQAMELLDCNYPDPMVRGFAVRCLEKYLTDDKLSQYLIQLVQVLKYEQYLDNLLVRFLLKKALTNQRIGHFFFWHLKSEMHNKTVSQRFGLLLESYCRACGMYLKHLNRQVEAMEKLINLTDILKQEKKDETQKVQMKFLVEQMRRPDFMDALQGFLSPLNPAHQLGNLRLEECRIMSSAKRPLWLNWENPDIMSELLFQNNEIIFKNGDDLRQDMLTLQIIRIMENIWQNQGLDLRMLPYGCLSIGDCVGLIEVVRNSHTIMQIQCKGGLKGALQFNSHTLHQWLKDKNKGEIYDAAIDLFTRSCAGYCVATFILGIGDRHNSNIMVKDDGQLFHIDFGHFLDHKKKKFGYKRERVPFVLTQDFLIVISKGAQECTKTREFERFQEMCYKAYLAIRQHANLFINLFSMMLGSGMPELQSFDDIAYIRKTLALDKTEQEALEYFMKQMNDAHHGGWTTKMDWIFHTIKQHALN

COc1cc2nc(-c3cc(OC(F)(F)F)cc(C(N)=O)c3)nc(N3CCOCC3)c2cc1OC
Activity (HCT-116 [1]): 16.25%
inhibition [2]: Active
Activity (HCT-116 [3]): 27.3%
Activity (HCT-116 [4]): Active
Activity (HCT-116 [5]): 7.59%
inhibition in vivo at 30 mg/kg (CCRF S-180 [6]): 64.2%
Activity (HCT-116 [7]): Active
IC50 (MCF7): 1090 nM
IC50 [8]: 300 nM
IC50 [9]: 330 nM
Activity (Mus musculus [10]): Non-toxic
IC50 [11]: 96 nM
Activity (Mus musculus [12]): Non-toxic
IC50 (PI3K p110 beta/p85 alpha): 128 nM
IC50 (A549): 1680 nM
Activity (HCT-116 [13]): 23.19%
Activity (HCT-116 [14]): Active
Activity (HCT-116 [15]): 6.76%
Activity (HCT-116 [16]): 20.11%
IC50 [17]: 465 nM
Activity (HCT-116 [18]): 22.7%
Activity (HCT-116 [19]): Active
Activity (HCT-116 [20]): 11.5%
inhibition in vivo at 15 mg/kg (CCRF S-180 [21]): 49.3%
Activity (HCT-116 [22]): 56.69%
Activity (HCT-116 [23]): Active
IC50 [24]: 600 nM
